Assay [1] relates to phosphorylated TAK1 (S412). As to the kind of experiment: pTAK1. Type of assay: cell-based, murine. Conditions: MPC-11 cells, 0.1 or 0.5 μM, 48 h, western blot. Summed up:
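MPC-11 cells were seeded at 0.5–1 × 10^6, left 24 h, then treated with test compound at 0.1 or 0.5 μM or DMSO for 48 h. Cells were lysed in RIPA (pH 7.4) with protease inhibitors and 1 mM PMSF, and protein was measured by BCA. Lysates were run on 10% SDS-PAGE and blotted to PVDF. Blots were probed overnight at 4 °C for pTAK1, TAK1 and β-actin, then with HRP secondaries for 2 h at 24 °C. Detection was by chemiluminescence, with bands quantified relative to actin.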
A general note: In western blotting, separated proteins are transferred to a membrane and probed.

A further assay concerns the target T1, TAK1 (Homo sapiens, UniProt O43318).
T1 sequence (O43318 1-303 limits assumed): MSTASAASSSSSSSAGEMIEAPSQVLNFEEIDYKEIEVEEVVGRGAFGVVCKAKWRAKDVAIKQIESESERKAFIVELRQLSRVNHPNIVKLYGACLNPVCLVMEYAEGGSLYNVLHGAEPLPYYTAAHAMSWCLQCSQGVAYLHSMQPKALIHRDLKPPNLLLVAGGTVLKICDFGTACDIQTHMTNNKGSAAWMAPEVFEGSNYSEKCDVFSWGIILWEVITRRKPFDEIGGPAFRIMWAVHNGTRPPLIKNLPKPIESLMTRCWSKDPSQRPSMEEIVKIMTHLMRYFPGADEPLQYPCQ
As to the kind of experiment: TAK1 ADP-Glo kinase assay. Type of assay: biochemical. Particulars: for TAK1 kinase inhibition: compound 500 nM. The gist of the method:
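Tiered TAK1 screen using the ADP-Glo kinase assay. Test compounds were first tested at 500 nM. Those exceeding 50% enzyme inhibition were retested at 100 nM, then at 20 nM. Values are means of triplicates with SD.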
In general terms: In ADP-Glo the light output rises with the ADP produced.

The subject of a further assay is MPC-11 cells. As to the kind of experiment: Cell viability assay. In kind it is cell-based, murine. Conditions: compound 200 nM. Summed up:
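MPC-11 cells were grown in DMEM with 10% FBS at 37 °C under 5% CO2 and kept below 10 passages. Cells were seeded at 4–5 × 10^3 per well, left 24 h, then exposed to test compound (screened at 1 and 0.2 μM) for 72 h. CellTiter-Blue was added for 3 h and fluorescence read at 560/590 nm. Runs were in triplicate, normalised to DMSO-treated cells.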

A further assay concerns the target PKAC alpha (Homo sapiens, UniProt P17612). As to the kind of experiment: KinomeScan PKAC alpha. Type of assay: binding. Conditions: in words.
Another assay has as its system kinase anti-targets. As to the kind of experiment: KinomeScan profiling, kinase anti-targets. Type of assay: binding. Particulars: Eurofins KinomeScan; KIT, ZAP70, JAK2, RET, KDR, PDGFR, FGFR, EGFR, BRAF, AKT, AURKA or B.

Bounds are passed on as bounds.

On to `CCCn1/c(=N/C(=O)c2cccc(C(N)=O)c2)[nH]c2ccccc21` [Takinib, reference compound], for which, in assay [1], the “levels of phosphorylated TAK1 (S412) compared to DMSO control” value (from here on “levels … compared to DMSO control”) is listed as “did not show a significant difference”. Regarding `C[C@@H]1CN(c2ccc3ncc(-c4cccc(C#N)c4)n3n2)C[C@H](C)O1` [Compound 19, 3-(6-((2S,6R)-2,6-Dimethylmorpholino)imidazo[1,2-b]pyridazin-3-yl)benzonitrile], at TAK1, the TAK1 kinase inhibition entry is “negligible kinase inhibition”. Same read-out and setting: the result for `C[C@@H]1CN(c2ccc3ncc(-c4ccc(C(F)(F)F)cc4)n3n2)C[C@H](C)O1` [Compound 7, (2S,6R)-2,6-Dimethyl-4-(3-(4-(trifluoromethyl)phenyl)imidazo[1,2-b]pyridazin-6-yl)morpholine] reads “moderate kinase inhibition”.

For `C[C@@H]1CN(c2ccc3ncc(-c4cccnc4)n3n2)C[C@H](C)O1` [Compound 18, (2S,6R)-2,6-Dimethyl-4-(3-(pyridin-3-yl)imidazo[1,2-b]pyridazin-6-yl)morpholine], the TAK1 kinase inhibition result at TAK1 was “negligible kinase inhibition”. Still for that read-out and setting: then `C[C@@H]1CN(c2ccc3ncc(-c4ccc(F)cc4)n3n2)C[C@H](C)O1` [Compound 9, (2S,6R)-4-(3-(4-Fluorophenyl)imidazo[1,2-b]pyridazin-6-yl)-2,6-dimethylmorpholine], with “moderate kinase inhibition”; and `C[C@@H]1CN(c2ccc3ncc(-c4cccc(S(C)(=O)=O)c4)n3n2)C[C@H](C)O1` [Compound 8, (2S,6R)-2,6-Dimethyl-4-(3-(3-(methylsulfonyl)phenyl)imidazo[1,2-b]pyridazin-6-yl)morpholine], with “moderate kinase inhibition”.

For the compound `C[C@@H]1CN(c2ccc3ncc(-c4ccncc4)n3n2)C[C@H](C)O1` [Compound 17, (2S,6R)-2,6-Dimethyl-4-(3-(pyridin-4-yl)imidazo[1,2-b]pyridazin-6-yl)morpholine], the TAK1 kinase inhibition result on TAK1 is recorded as “moderate kinase inhibition”. As for `Cc1n[nH]c2ccc(-c3cnc4ccc(N5CCO[C@@H](C)C5)nn34)cc12` [Compound 33, (S)-2-Methyl-4-(3-(3-methyl-1H-indazol-5-yl)imidazo[1,2-b]pyridazin-6-yl)morpholine], in the assay on MPC-11 cells, the “inhibition of MPC-11” value is “inactive”. With `C[C@@H]1CN(c2ccc3ncc(-c4ccc(OC(F)(F)F)cc4)n3n2)C[C@H](C)O1` [Compound 11, (2S,6R)-2,6-Dimethyl-4-(3-(4-(trifluoromethoxy)phenyl)imidazo[1,2-b]pyridazin-6-yl)morpholine], the TAK1 kinase inhibition result at TAK1 was “negligible kinase inhibition”.

Consider `C[C@@H]1CN(c2ccc3ncc(-c4ccc(C#N)cc4)n3n2)C[C@H](C)O1` [Compound 6, 4-(6-((2S,6R)-2,6-Dimethylmorpholino)imidazo[1,2-b]pyridazin-3-yl)benzonitrile], for which, at TAK1, the TAK1 kinase inhibition entry is “moderate kinase inhibition”. On to `C[C@@H]1CN(c2ccc3ncc(-c4ccc(C(N)=O)cc4)n3n2)C[C@H](C)O1` [Compound 12, 4-(6-((2S,6R)-2,6-Dimethylmorpholino)imidazo[1,2-b]pyridazin-3-yl)benzamide], for which the “inhibition of TAK1” value at TAK1 (compound 100 nM) was “decrease in TAK1 kinase inhibition compared to the previous screening”.

`CNC(=O)c1ccc(-c2cnc3ccc(N4C[C@@H](C)O[C@@H](C)C4)nn23)cc1` [Compound 13, 4-(6-((2S,6R)-2,6-dimethylmorpholino)imidazo[1,2-b]pyridazin-3-yl)-N-methylbenzamide]: the TAK1 kinase inhibition entry on TAK1 is listed as “moderate kinase inhibition”. Same read-out and setting: then `C[C@@H]1CN(c2ccc3ncc(-c4ccc(CC#N)cc4)n3n2)C[C@H](C)O1` [Compound 14, 2-(4-(6-((2S,6R)-2,6-Dimethylmorpholino)imidazo[1,2-b]pyridazin-3-yl)phenyl)acetonitrile], with “moderate kinase inhibition”; and `C[C@@H]1CN(c2ccc3ncc(-c4ccc(F)c(C#N)c4)n3n2)C[C@H](C)O1` [Compound 16, 5-(6-((2S,6R)-2,6-Dimethylmorpholino)imidazo[1,2-b]pyridazin-3-yl)-2-fluorobenzonitrile], with “moderate kinase inhibition”. The term inhibition denotes how much of the control response was suppressed. Consider `C[C@@H]1CN(c2ccc3ncc(-c4ccc5cn[nH]c5c4)n3n2)C[C@H](C)O1` [Compound 21, (2S,6R)-4-(3-(1H-Indazol-6-yl)imidazo[1,2-b]pyridazin-6-yl)-2,6-dimethylmorpholine], for which the inhibition at 0.5 µM on TAK1 (read-out: TAK1 kinase inhibition, compound 500 nM) was below 50%. For the compound `C[C@@H]1CN(c2ccc3ncc(-c4ccc5[nH]nc(C6CC6)c5c4)n3n2)C[C@H](C)O1` [Compound 26, (2S,6R)-4-(3-(3-Cyclopropyl-1H-indazol-5-yl)imidazo[1,2-b]pyridazin-6-yl)-2,6-dimethylmorpholine], at PKAC alpha, the “affinity for PKAC alpha” value is given as “low affinity”. In addition, the “levels … compared to DMSO control” value in assay [1] is listed as “successful in reducing levels of phosphorylated TAK1 (S412)”. Also, in the assay with kinase anti-targets, the “inhibition of kinase anti-targets” value was “minimal inhibition”. For `C[C@@H]1CN(c2ccc3ncc(-c4ccccc4)n3n2)C[C@H](C)O1` [Compound 5, (2S,6R)-2,6-Dimethyl-4-(3-phenylimidazo[1,2-b]pyridazin-6-yl)morpholine], the TAK1 kinase inhibition result on TAK1 is “negligible kinase inhibition”. On to `Cc1n[nH]c2ccc(-c3cnc4ccc(N5C[C@@H](C)O[C@@H](C)C5)nn34)cc12` [Compound 3, (2S,6R)-2,6-Dimethyl-4-(3-(3-methyl-1H-indazol-5-yl)imidazo[1,2-b]pyridazin-6-yl)morpholine], for which the “levels … compared to DMSO control” value in assay [1] is “successful in reducing levels of phosphorylated TAK1 (S412)”.

The record behind these values is paper PMC10809330 (RSC Medicinal Chemistry, 2023).
